Holding throughout (details): in vivo
The nature of data set [1]: Drug excretion in urine of female Sprague-Dawley rat treated with [14C]sunitinib at 5 mg/kg, iv administered as single dose by liquid scintillation counting. It is filed as ADME, organism-based. Also on record: dose 5 mg/kg, dosed compound name [14C]Sunitinib, route intravenous. The method in brief: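 Five female rats given a single tail-vein bolus of [14C]sunitinib L-malate, 5 mg/kg free base equivalents (50 µCi/kg). Urine and feces collected over 0-72 h into dry-ice cooled containers. Urine counted directly by liquid scintillation; feces homogenized and combusted in oxygen before counting. Expired air also monitored.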

Data set [2] is described as follows: Drug excretion in feces of female cynomolgus monkey treated with [14C]sunitinib at 6 mg/kg, po administered as single dose by liquid scintillation counting. It counts as ADME, organism-based, Macaca fascicularis. Further details: dose 6 mg/kg, dosed compound name [14C]Sunitinib, route oral. The method in brief:
(§1)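 Cynomolgus monkeys given one oral gavage dose of [14C]sunitinib L-malate, 6 mg/kg (37 µCi/kg). Urine collected at 0-4, 4-8 and 8-24 h, feces at 0-8 and 8-24 h, then both daily to 14 days; samples stored at -80 °C. Duplicate urine aliquots counted by liquid scintillation; homogenized feces combusted before counting.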

A short description of data set [3]: Drug excretion in urine of female cynomolgus monkey treated with [14C]sunitinib at 6 mg/kg, po administered as single dose by liquid scintillation counting. It counts as ADME, organism-based, Macaca fascicularis. Also on record: dose 6 mg/kg, dosed compound name [14C]Sunitinib, route oral. The procedure, abridged: as §1
The nature of data set [4]: Drug excretion in feces of male cynomolgus monkey treated with [14C]sunitinib at 6 mg/kg, po administered as single dose by liquid scintillation counting. It is filed as ADME, organism-based, Macaca fascicularis. Further details: dose 6 mg/kg, dosed compound name [14C]Sunitinib, route oral. The method in brief: as §1
Data set [5] is described as follows: Drug excretion in urine of male cynomolgus monkey treated with [14C]sunitinib at 6 mg/kg, po administered as single dose by liquid scintillation counting. It counts as ADME, organism-based, Macaca fascicularis. Further details: dose 6 mg/kg, dosed compound name [14C]Sunitinib, route oral. The procedure, abridged: as §1
The nature of data set [6]: Drug excretion in urine of female Sprague-Dawley rat treated with [14C]sunitinib at 15 mg/kg, po administered as single dose by liquid scintillation counting. It counts as ADME, organism-based. Also on record: dose 15 mg/kg, dosed compound name [14C]Sunitinib, route oral. The method in brief:
(§2)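 Female and male rats given one oral gavage dose, 15 mg/kg free base equivalents (50 µCi/kg). Urine and feces collected on dry ice, protected from light, over 0-4, 4-8 and 8-24 h, then daily to 72 h. Urine aliquots counted by liquid scintillation; homogenized feces combusted in oxygen before counting. Counts 5 min, external quench correction.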

Data set [7] is described as follows: Drug excretion in urine of male Sprague-Dawley rat treated with [14C]sunitinib at 15 mg/kg, po administered as single dose by liquid scintillation counting. Also on record: dose 15 mg/kg, dosed compound name [14C]Sunitinib, route oral. It counts as ADME, organism-based. The method in brief: as §2
Data set [8] in a line: Drug excretion in urine of human treated with [14C]sunitinib at 50 mg, po administered as single dose by liquid scintillation counting.
Data set [9] in a line: Drug excretion in feces of human treated with [14C]sunitinib at 50 mg, po administered as single dose by liquid scintillation counting.

Some results are limits rather than exact numbers.

For `CC[N+]([O-])(CC)CCNC(=O)c1c(C)[nH]c(/C=C2\C(=O)Nc3ccc(F)cc32)c1C`, the Compound recovery in [1] is given as 0.7%; in [2], 2.6%; in data set [3] it was 0.2%; in data set [4] it was 3.2%; in [5], under 0.1%; in [6] it was 1.5%. The Compound recovery in data set [7] is 0.3%; in [8], “metabolite_not_detected”.

`Cc1[nH]c(/C=C2\C(=O)Nc3ccc(F)cc32)c(C)c1C(=O)NCC(=O)O`: the Compound recovery in data set [2] was 6.2%; in [4] it was 6.3%; in data set [9], “metabolite_not_detected”.

Regarding `CCNCCNC(=O)c1c(C)[nH]c(C=C2C(=O)Nc3ccc(F)cc32)c1C` (mixture of isomers), the Compound recovery in [2] turned out to be 29.3%; in data set [4], 30.7%.

Take `CCN(CC)CCNC(=O)c1c(C)[nH]c(CC2C(=O)Nc3ccc(F)cc32)c1C` (stereo unspecified): the Compound recovery in data set [2] is listed as 1%; in data set [4] it was 1.5%; in data set [9], “metabolite_not_detected”.

The record behind these values is ChEMBL document CHEMBL3525900, “Pharmacokinetics, distribution, and metabolism of [14C]sunitinib in rats, monkeys, and humans” (Drug Metab Dispos, 2012).
